Each block holds one substance with its values, some of them ahead of it. Ends that are not written are not given here.
Legend:
[1] = ThT fluorescence aggregation assay; format: physicochemical; details: for Concentration at which amyloid-like aggregation was observed (ThT): pH 5.0, 20 mM NaOAc, 1–200 μM tested
In short: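 Peptide (199 μL; 200–1 μM at pH 5.0 in 20 mM NaOAc, or 200 μM in buffers of pH 3.0–7.0) was mixed with 1 μL ThT. Fluorescence was read at 37 °C (ex 444 nm, em 485 nm, 10 nm bandwidth) every 10 min for at least 15 h with gentle agitation. Signal was normalised to buffer plus ThT. Runs were done at least three times, each in triplicate; end point at 15 h.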

[2] = test system: Human EBV-infected BLCs; assay: Immunofluorescence microscopy of bioorthogonal peptides; format: cell-based; details: for Intracellular aggregation in EBV-infected BLCs (within LC3 positive vesicles): 6.2 and 25 μM (also 3.1, 12.5 μM), 48 h, serum-free, CuAAC Alexa647-azide; for Aggregates in the absence of cells (CuAAC with Alexa647-azide): serum-free medium, no cells
In short: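 Human BSM EBV-lymphoblastoid cells (1.5 × 10^6/well) were incubated with peptide (6.25 or 25 μM; medium as control) in serum-free R0 medium at 37 °C. Cytospins (5 × 10^4 cells, 28g, 3 min) were air-dried, stored at −80 °C, and PFA-fixed. Staining: anti-LC3 1:20 overnight at 4 °C, then anti-mouse FITC 1:400. Peptide was detected by CuAAC (0.064 mM CuSO4, 0.038 mM ascorbate, 0.25 mM THPTA, AF647-azide 1:160, 100 mM Tris pH 8.0, 1 h, RT, dark). DAPI mounting; fluorescence microscopy.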

[3] = test system: marmoset EBV-BLCs and co-culture with lymphocytes; assay: FACS-based immunotoxicity assay; format: cell-based, Callithrix jacchus; details: CellTrace-stained EBV-BLCs, 24 h, 30, 10, 3, 1 μg/mL tested
In short: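 EBV-BLCs were prestained with CellTrace for 20 min at RT and plated at 1 × 10^3 cells/well. Peptide (30, 10, 3, 1 μg/mL; medium as negative control) was added for 1 h at 37 °C, 5% CO2, in medium with 10% FCS. Freshly thawed axillary lymph node mononuclear cells from an EAE marmoset were then added at 1 × 10^5 cells/well for 24 h. Cells were stained with a live/dead marker and AnnexinV-APC, then fixed in 1% PFA/AnnexinV binding buffer. CellTrace+ and CellTrace– gates were each gated for AnnexinV and live/dead. Non-co-cultured lymphocytes served as control.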

[4] = Seeded nucleation ThT aggregation assay; format: physicochemical; details: 40 μM peptide, 200 μL, pH 5.0; seeds of 5 or 7, 3–300 ng
In short: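 Seeds were prepared by centrifuging aggregated peptide (20000g, 30 min) and homogenising the pellet in 20 mM NaOAc to an estimated 0.1 mg/mL. ThT fluorescence was followed at 37 °C (ex 444 nm, em 485 nm) in kinetic mode.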

Concentration at which amyloid-like aggregation was observed (ThT) ([1]; 37 °C): aggregation at all concentrations tested
Substance: MOG35-55(Cit41&Cit52) [Peptide 6]

Aggregation at pH 6 compared to pH 5 (ThT) ([1]; 200 μM, 37 °C): ~3 fold
Aggregation at pH 7 compared to pH 5 (ThT) ([1]; 200 μM, 37 °C): ~4 fold
Concentration at which amyloid-like aggregation was observed (ThT) ([1]; 37 °C): > 4 µM
Aggregation at a final concentration of 1 μM (ThT) ([1]; pH 5.0, 37 °C): but not at a final concentration of 1 μM
Substance: MOG35-55(Cit3) [Peptide 8]

Concentration at which amyloid-like aggregation was observed (ThT) ([1]; 37 °C): > 4 µM
Substance: MOG35-55(Cit41) [Peptide 2]

Concentration at which amyloid-like aggregation was observed (ThT) ([1]; 37 °C): > 4 µM
Aggregation at a final concentration of 1 μM (ThT) ([1]; pH 5.0, 37 °C): but not at a final concentration of 1 μM
Substance: MOG35-55(Cit46) [Peptide 3]

Further lines, the substance ahead of its results:

Substance: MOG31-55(NArg3) (NATGMEVGWYRPPFSRVVHLYRNGK; UniProt Q16653 60-84, looked up, fragment) [Peptide 9]
Aggregation of elongated MOG31–55 peptides (ThT) ([1]; pH 5.0, 37 °C, 1–200 μM): Neither 9 nor 10 aggregated

Substance: MOG31-55(Pg_Cit41&46) [Peptide 11]
Intracellular aggregation in EBV-infected BLCs (within LC3 positive vesicles) [2]: small spheres
Aggregates in the absence of cells (CuAAC with Alexa647-azide) [2]: large aggregates
Concentration giving increased level of apoptosis (Annexin V) [3]: > 1000 ng/mL

Substance: MOG35-55(Arg3) (MEVGWYRPPFSRVVHLYRNGK-NH2; not fully specified; UniProt Q16653 64-84, looked up, fragment) [Peptide 1]
Aggregation kinetics on seeding (ThT) [4]: no aggregation was observed
Aggregation at any pH or any concentration tested (ThT) ([1]; pH 3.0–7.0 at 200 μM, 1–200 μM at pH 5.0, 37 °C): did not show any aggregation

Substance: MOG31-55(Pg_Cit46&Cit52) [Peptide 12]
Intracellular aggregation in EBV-infected BLCs (within LC3 positive vesicles) [2]: large agglomerates
Aggregates in the absence of cells (CuAAC with Alexa647-azide) [2]: large aggregates
Concentration giving increased level of apoptosis (Annexin V) [3]: > 1000 ng/mL

From article PMC6374747 (Biochemistry, 2018)
